Assay results from ChEMBL document CHEMBL1125197, “Studies on uricosuric diuretics. 4. Three-dimensional structure-activity relationships and receptor mapping of (aryloxy)acetic acid diuretics” (1991).

These compounds were tested on Rattus norvegicus (assay: Diuretic activity after peroral administration of 100 mg/Kg in rats).
Assay type: functional, Urine
How it was run: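 Seven-week-old Wistar–Imamichi rats, fasted 24 h, in groups of five matched for urine output; forced urination before dosing. Oral dose of 100 mg/kg, suspended in physiological saline with 3% gum arabic at 25 mL/kg. Controls received vehicle alone. Animals kept fasted in separate metabolic cages, with urine collected for 6 h. Urine volume expressed as % of control (100%).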

SMILES | Relative activity
O=C(O)COc1cc2c(=O)c3ccccc3oc2cc1Cl | 200%
O=C(O)C1Cc2c(c(Cl)cc3c(-c4ccccc4)noc23)O1 (stereo not drawn) | 120%
O=C(c1cccs1)c1cc2c(c(Cl)c1Cl)O[C@@H](C(=O)O)C2 | <100%
O=C(O)COc1ccc(C(=O)c2cccs2)c(Cl)c1Cl [TICRYNAFEN] | 160%
O=C(c1cccs1)c1cc2c(c(Cl)c1Cl)O[C@H](C(=O)O)C2 | 400%
O=C(O)C1Cc2cc3c(-c4ccccc4)noc3c(Cl)c2O1 (stereo not drawn) | 300%
O=C(O)C1Cc2c(c(Cl)cc3c(=O)c4ccccc4oc23)O1 (stereo not drawn) | 300%
C[C@]1(c2ccccc2)Cc2cc(OCC(=O)O)c(Cl)c(Cl)c2C1=O | 350%
CC1(c2ccccc2)Cc2cc(OCC(=O)O)c(Cl)c(Cl)c2C1=O (racemic) [INDACRINONE] | 300%
O=C(O)C1Cc2cc3c(=O)c4ccccc4oc3c(Cl)c2O1 (stereo not drawn) | 200%
O=C(c1cccs1)c1cc2c(c(Cl)c1Cl)OC(C(=O)O)C2 (racemic) | 350%
O=C(O)C1Oc2c(Cl)cc3c(-c4ccccc4)noc3c2O1 (stereo not drawn) | 160%
O=C(O)C1Oc2cc3c(-c4ccccc4)noc3c(Cl)c2O1 (stereo not drawn) | 450%
O=C(O)C1Cc2cc(-c3noc4ccccc34)c(Cl)c(Cl)c2O1 (stereo not drawn) | 300%
O=C(O)C1Cc2c(c(Cl)c(Cl)c3nc(-c4ccccc4)oc23)O1 (stereo not drawn) | 450%
C[C@@]1(c2ccccc2)Cc2cc(OCC(=O)O)c(Cl)c(Cl)c2C1=O | 200%
O=C(O)COc1ccc2c(-c3ccccc3F)noc2c1Cl | 250%
O=C(O)COc1cc2oc3ccccc3c(=O)c2cc1Cl | 200%
